These results are taken from ChEMBL document CHEMBL2029240 (ACS Med Chem Lett, 2011).

Active and inactive are the calls of the source. The calls are words filed in the database; no cut-off is given here.

In one series the target is T1, Cytochrome P450 1A2 (Homo sapiens, UniProt P05177).
T1 sequence (P05177 whole entry): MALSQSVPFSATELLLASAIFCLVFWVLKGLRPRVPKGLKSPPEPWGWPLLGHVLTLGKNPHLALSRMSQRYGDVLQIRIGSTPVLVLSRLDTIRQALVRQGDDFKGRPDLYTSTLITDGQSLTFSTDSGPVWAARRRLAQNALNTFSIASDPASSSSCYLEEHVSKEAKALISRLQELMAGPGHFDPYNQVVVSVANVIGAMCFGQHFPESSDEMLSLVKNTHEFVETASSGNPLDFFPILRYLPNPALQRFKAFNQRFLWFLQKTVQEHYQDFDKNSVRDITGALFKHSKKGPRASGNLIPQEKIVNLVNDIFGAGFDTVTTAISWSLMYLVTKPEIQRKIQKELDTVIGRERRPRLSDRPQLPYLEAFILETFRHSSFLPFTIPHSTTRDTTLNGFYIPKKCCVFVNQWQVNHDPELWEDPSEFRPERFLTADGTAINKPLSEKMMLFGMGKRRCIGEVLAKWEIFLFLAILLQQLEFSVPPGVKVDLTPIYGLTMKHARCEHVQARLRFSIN
As to the kind of experiment: Inhibition of CYP1A2. The series is classed as ADME.

The nature of series [1]: Half life in dog at 2 mg/kg, iv. The series is classed as ADME, organism-based, Canis lupus familiaris. Also noted: dose 2 mg/kg, route intravenous. To be noted: in vivo.
Series [2] addresses T2, C-X-C chemokine receptor type 5 (Homo sapiens) (UniProt P32302).
T2 sequence (whole entry): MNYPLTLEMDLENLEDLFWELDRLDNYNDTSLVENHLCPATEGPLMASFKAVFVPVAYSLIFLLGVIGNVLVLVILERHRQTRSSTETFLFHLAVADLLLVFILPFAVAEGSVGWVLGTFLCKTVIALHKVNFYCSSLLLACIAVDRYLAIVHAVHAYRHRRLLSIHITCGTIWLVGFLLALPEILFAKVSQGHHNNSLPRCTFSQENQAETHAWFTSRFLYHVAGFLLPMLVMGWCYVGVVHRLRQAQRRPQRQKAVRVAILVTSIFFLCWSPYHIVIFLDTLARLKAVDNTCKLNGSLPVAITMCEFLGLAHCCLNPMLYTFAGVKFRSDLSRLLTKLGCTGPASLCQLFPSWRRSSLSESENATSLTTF
The series is described as follows: Inhibition of CXCR5 at 1 uM. In short, it runs like this:
(§1)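 Single-concentration screen at 1 μM against a broad panel of more than 50 targets (ion channels, transporters, chemokine receptors, other GPCRs), scored for significant inhibition.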

Series [3] concerns Rattus norvegicus. As to the kind of experiment: Oral bioavailability in rat at 10 mg/kg. It counts as ADME, organism-based. To be noted: in vivo. Put shortly:
(§2)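 Rats were dosed iv at 2 mg/kg and orally at 10 mg/kg. Plasma PK parameters derived: CL (L/h/kg), Vss (L/kg), t1/2 (h), Cmax (nM), Tmax (h), AUC (nM h) and oral F%.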

Series [4] is described as follows: Half life in rat at 10 mg/kg, po. It counts as ADME, organism-based. Also noted: dose 10 mg/kg, route oral. The following applies: in vivo. Put shortly:
as §2

Series [5] in a line: Permeability across human Caco2 cells. The series is classed as ADME, cell-based. To be noted: Caco-2, read-out: permeability. A general note: Passage across Caco-2 layers is used to estimate intestinal permeability.
Series [6] addresses T3, C-C chemokine receptor type 2 (Rattus norvegicus, UniProt O55193).
T3 sequence (O55193 whole entry): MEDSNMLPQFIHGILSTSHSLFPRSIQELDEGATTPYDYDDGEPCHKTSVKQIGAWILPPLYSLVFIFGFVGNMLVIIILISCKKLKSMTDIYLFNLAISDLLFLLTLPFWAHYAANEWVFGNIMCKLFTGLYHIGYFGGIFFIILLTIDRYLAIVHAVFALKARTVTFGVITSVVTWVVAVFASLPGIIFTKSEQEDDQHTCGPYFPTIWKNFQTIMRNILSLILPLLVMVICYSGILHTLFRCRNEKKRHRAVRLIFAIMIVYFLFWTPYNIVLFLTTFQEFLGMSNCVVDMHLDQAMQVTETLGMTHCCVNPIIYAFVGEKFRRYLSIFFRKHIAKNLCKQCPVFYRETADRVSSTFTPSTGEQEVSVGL
The series is described as follows: Antagonist activity at rat CCR2. The series is classed as functional.

Series [7] has as its target T4, C-C chemokine receptor type 1 (Homo sapiens) (UniProt P32246).
T4 sequence (whole entry): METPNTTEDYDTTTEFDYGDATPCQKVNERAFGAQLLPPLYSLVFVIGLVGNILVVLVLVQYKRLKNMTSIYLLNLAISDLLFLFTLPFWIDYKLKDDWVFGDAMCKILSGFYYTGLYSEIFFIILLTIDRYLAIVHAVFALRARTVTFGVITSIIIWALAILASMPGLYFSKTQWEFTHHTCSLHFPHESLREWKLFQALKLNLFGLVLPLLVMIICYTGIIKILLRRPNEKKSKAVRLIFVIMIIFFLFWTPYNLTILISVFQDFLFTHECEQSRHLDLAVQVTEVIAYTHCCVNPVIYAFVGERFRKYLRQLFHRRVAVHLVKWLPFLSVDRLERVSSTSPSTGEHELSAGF
The series is described as follows: Inhibition of CCR1 at 1 uM. In short, it runs like this:
as §1

Series [8] has as its system Rattus norvegicus. As to the kind of experiment: Clearance in rat at 2 mg/kg, iv. To be noted: in vivo. Also noted: dose 2 mg/kg, route intravenous. The series is classed as ADME, organism-based. Put shortly:
as §2

Series [9] addresses Voltage-gated inwardly rectifying potassium channel KCNH2 (Homo sapiens, UniProt Q12809). As to the kind of experiment: Inhibition of human ERG by patch clamp assay. Background: In patch-clamp work, channel activity is measured electrically.
The nature of series [10]: Drug metabolism in human S9 fraction assessed as glutathione adduct formation in the presence of NADPH. The series is classed as ADME, subcellular. In short, it runs like this:
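Test agent incubated with human liver S9 fraction plus glutathione as cofactor, run both with and without NADPH. Read-out was detection of glutathione adducts.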

The nature of series [11]: Fraction unbound in human serum. It counts as ADME, cell-free.
The target of series [12] is T5, C-C chemokine receptor type 2 (Mus musculus, UniProt P51683). As to the kind of experiment: Antagonist activity at mouse CCR2. The series is classed as functional. In short, it runs like this: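 Read-out was antagonism of CCR2-mediated chemotaxis in a mouse chemotaxis assay, with activity reported as IC50.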
A short description of series [13]: Volume of distribution at steady state in dog at 2 mg/kg, iv. Also noted: dose 2 mg/kg, route intravenous. To be noted: in vivo, read-out: Vdss. The series is classed as ADME, organism-based, Canis lupus familiaris.
Series [14] in a line: Induction of Cytochrome P450 up to 30 uM. It counts as ADME.
A short description of series [15]: Cmax in dog at 10 mg/kg, po. The following applies: in vivo. On the set-up: dose 10 mg/kg, route oral. It counts as ADME, organism-based, Canis lupus familiaris.
The target of another series is Cytochrome P450 2D6 (Homo sapiens, UniProt P10635). As to the kind of experiment: Inhibition of CYP2D6. The series is classed as ADME.
In series [16] the target is T3, C-C chemokine receptor type 2. The series is described as follows: Binding affinity to rat CCR2.
In series [17] the target is T5, C-C chemokine receptor type 2. The series is described as follows: Binding affinity to mouse CCR2. In short, it runs like this: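 Mouse CCR2 binding assay, with affinity reported as IC50.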
For a further series, the target named is hERG (KCNH2) (Homo sapiens, UniProt Q12809). As to the kind of experiment: Inhibition of human ERG at 10 uM by patch clamp assay.
Series [18] in a line: Half life in human liver microsomes. The series is classed as ADME, Microsome. On the technique in general: Microsomes from liver hold many membrane-bound enzymes, among them those of drug oxidation.
Series [19] can be described thus: Cmax in rat at 10 mg/kg, po. On the set-up: dose 10 mg/kg, route oral. The series is classed as ADME, organism-based. The following applies: in vivo. In short, it runs like this:
as §2

In series [20] the test system is Rattus norvegicus. As to the kind of experiment: Half life in rat at 2 mg/kg, iv. The series is classed as ADME, organism-based. Also noted: dose 2 mg/kg, route intravenous. The following applies: in vivo. In short, it runs like this:
as §2

T5 sequence (P51683 whole entry): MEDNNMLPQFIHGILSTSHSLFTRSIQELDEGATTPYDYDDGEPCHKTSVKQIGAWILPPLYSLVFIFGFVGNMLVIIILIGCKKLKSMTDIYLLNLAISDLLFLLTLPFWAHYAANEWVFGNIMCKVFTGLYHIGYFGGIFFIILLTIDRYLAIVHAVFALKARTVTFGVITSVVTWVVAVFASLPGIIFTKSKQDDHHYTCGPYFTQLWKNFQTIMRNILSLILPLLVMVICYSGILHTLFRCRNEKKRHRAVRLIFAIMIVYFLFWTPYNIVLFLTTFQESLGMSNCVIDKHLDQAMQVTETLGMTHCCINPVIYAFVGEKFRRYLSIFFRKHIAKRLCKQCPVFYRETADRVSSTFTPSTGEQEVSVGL
Sequence of Cytochrome P450 2D6 (P10635 whole entry): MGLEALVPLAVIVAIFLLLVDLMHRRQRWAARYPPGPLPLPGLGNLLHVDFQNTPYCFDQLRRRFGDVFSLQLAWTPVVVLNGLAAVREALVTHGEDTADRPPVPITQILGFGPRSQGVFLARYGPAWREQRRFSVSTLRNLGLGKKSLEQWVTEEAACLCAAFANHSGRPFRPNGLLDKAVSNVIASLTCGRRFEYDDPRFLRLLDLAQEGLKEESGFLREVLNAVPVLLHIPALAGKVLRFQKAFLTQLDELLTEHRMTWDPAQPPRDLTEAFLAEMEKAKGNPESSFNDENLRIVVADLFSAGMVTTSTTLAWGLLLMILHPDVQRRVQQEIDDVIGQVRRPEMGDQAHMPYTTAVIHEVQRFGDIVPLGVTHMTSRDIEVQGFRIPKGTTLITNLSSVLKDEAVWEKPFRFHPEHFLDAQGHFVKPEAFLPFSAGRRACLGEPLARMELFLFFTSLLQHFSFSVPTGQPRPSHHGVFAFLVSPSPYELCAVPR
Sequence of Voltage-gated inwardly rectifying potassium channel KCNH2 (Q12809 whole entry): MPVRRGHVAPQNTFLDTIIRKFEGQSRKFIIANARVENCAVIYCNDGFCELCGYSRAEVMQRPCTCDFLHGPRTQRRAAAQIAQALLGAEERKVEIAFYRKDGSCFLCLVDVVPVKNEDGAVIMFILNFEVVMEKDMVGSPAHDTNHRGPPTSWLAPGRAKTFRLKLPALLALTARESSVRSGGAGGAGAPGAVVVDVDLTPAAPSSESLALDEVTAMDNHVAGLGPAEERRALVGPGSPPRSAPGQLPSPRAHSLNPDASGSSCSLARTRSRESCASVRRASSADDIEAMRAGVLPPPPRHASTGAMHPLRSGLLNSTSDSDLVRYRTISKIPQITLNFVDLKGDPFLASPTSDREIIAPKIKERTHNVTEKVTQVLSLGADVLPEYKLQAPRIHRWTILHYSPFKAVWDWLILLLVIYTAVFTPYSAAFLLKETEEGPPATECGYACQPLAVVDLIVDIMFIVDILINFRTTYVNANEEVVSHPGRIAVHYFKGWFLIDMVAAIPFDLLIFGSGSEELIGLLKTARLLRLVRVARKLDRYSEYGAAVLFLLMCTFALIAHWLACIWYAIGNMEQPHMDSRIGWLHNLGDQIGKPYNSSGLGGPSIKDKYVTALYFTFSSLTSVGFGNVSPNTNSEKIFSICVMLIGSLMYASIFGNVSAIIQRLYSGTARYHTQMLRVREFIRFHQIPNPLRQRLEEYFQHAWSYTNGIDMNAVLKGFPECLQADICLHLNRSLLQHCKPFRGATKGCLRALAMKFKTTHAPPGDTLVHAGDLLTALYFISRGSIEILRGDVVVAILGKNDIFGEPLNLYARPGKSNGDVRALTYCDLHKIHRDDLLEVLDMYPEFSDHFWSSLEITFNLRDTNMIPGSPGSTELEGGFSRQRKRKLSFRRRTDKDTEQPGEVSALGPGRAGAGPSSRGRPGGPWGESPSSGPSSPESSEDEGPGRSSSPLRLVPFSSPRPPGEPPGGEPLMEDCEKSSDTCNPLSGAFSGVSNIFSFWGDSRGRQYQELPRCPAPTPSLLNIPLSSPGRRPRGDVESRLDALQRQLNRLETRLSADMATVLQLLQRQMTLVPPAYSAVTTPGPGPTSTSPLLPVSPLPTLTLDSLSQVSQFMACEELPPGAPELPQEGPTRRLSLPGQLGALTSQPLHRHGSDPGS
Sequence of hERG (KCNH2) (Q12809 whole entry): as above

Take `O=C(NCC(=O)N1CC[C@H](N[C@H]2CC[C@@](O)(c3ccc(-c4ncccn4)cn3)CC2)C1)c1cccc(C(F)(F)F)c1` [PF-4136309]: the half-inhibitory concentration (IC50) (in general, the concentration needed to halve the response being measured) on Cytochrome P450 1A2 is over 30 µM; in series [6], 0.0028 µM; in series [9], 20 µM; in [12], 0.016 µM; on Cytochrome P450 2D6 it was over 30 µM; in series [16] it was 0.013 µM. Also, the half-inhibitory concentration (IC50) in series [17] turned out to be 0.017 µM. Further, the half-life (commonly how long it takes for the measured level to halve) in series [1] is 2.4 h; in [4] it was 2.5 h; in series [18], 1.48 h. Further, the inhibition entry in series [2] and in series [7] was “inactive” in each case. The F in the series with Rattus norvegicus [3] amounted to 78%. Also, the Papp in series [5] turned out to be 3.1 ×10⁻⁶ cm/s. The CL with Rattus norvegicus [8] came to 23.5 mL/min/kg. Further, the Drug metabolism entry in series [10] is “Not Active”. For the same compound, the fraction unbound (in general, free concentration divided by total concentration) in series [11] came to 0.23. The Vd in series [13] is 0.62 L/kg. In addition, in series [14], the Activity result is listed as “Not Active”. In addition, the Cmax (usually the peak of the concentration-time curve) in series [15] worked out at 20 µM; in series [19], 0.61 µM. Also, the inhibition – broadly, the change of the read-out against control, counted positive when it falls – at 10 µM on hERG (KCNH2) is 35%. The t1/2 in the series with Rattus norvegicus [20] came out at 2.5 h.
